We go through 14 compounds from ChEMBL document CHEMBL4387794, “Constituents of the Edible Leaves of Melicope pteleifolia with Potential Analgesic Activity” (J Nat Prod, 2019).

Data set [1] relates to HaCaT. Kind of data set: Antipyretic activity in human HaCaT cells assessed as inhibition of TNFalpha-induced PGE2 production at 50 uM pre-incubated for 2 hrs before TNFalpha stimulation for 24 hrs by ELISA. In kind it is functional, cell-based. The method, boiled down:
(§1)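 HaCaT keratinocytes, seeded at 1.5 × 10^5 cells/well and grown overnight, then serum-starved 12 h. Pretreated with compounds for 2 h, then stimulated 24 h with 20 ng/mL TNF-α; unstimulated cells as negative control. Supernatant PGE2 quantified by ELISA, absorbance 450 nm. Means ± SD of three independent experiments.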

Data set [2] deals with HaCaT. Kind of data set: Cytotoxicity in human HaCaT cells assessed as reduction in cell viability at 100 uM incubated for 2 4 hrs by MTT assay. Type of data set: cell-based. The procedure, abridged:
(§2)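 MTT viability in HaCaT cells seeded at 10^4 cells/well. After 12 h, compounds added in serum-free medium for 24 h, then MTT 4 h. Formazan dissolved in DMSO, absorbance read at 550 nm. Triplicate wells, experiments repeated at least three times.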

For data set [3], the system named is HaCaT. Kind of data set: Antipyretic activity in human HaCaT cells assessed as inhibition of TNFalpha-induced PGE2 production at 100 uM pre-incubated for 2 hrs before TNFalpha stimulation for 24 hrs by ELISA. In kind it is functional, cell-based. The procedure, abridged: as §1
(An ELISA detects its analyte on a solid surface through an enzyme-linked reagent.)

The test system of data set [4] is HaCaT. Kind of data set: Cytotoxicity in human HaCaT cells assessed as reduction in cell viability at 50 uM incubated for 2 4 hrs by MTT assay. In kind it is cell-based. The procedure, abridged: as §2
Background: Formazan colour is commonly taken as a measure of viable cells.

For a further data set, the system named is Mus musculus. Nature of the data set: Antipyretic activity in ICR mouse assessed as suppression of LPS-induced febrile response measured at 10 mg/kg, po administered 30 mins before LPS injection and measured up to 6 hrs post LPS injection. In kind it is functional, organism-based. The method, boiled down: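 Male 8-week-old ICR mice, 5 per group, reverse 12 h light/dark cycle. Compound suspended in 0.5% carboxymethyl cellulose, given orally 30 min before i.p. LPS (0.5 mg/kg in pyrogen-free PBS). Baseline rectal Tb from six readings over 2 h, then Tb followed to 6 h post-LPS. Each hour compared to LPS group, Student t-test, p < 0.05.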

[5] abbreviates: 50 uM, in the assay text read “at 50 uM” for “at 100 uM”.

Active and inactive are the calls of the source. No cut-off for these calls is given here.

On to `CC(=O)c1c(O)c([C@@H]2O[C@H](CO)[C@@H](O)[C@H](O)[C@H]2O)c(O)c2c1O[C@]1(C2)O[C@H](CO)[C@@H](O)[C@@H]1O`, for which the inhibition result with HaCaT [1] and in the data set with HaCaT [3] (100 uM) was “Active” in each case. Also, the Activity entry in the data set with HaCaT [2] is “Non-Toxic”.
Turning to `COc1cc(/C=C/C(=O)OC[C@H]2O[C@@H](c3c(O)c(C(C)=O)c(O)c([C@@H]4O[C@H](COC(=O)/C=C/c5ccc(O)cc5)[C@@H](O)[C@H](O)[C@H]4O)c3O)[C@H](O)[C@@H](O)[C@@H]2O)ccc1O`, the inhibition result in the data set on HaCaT [1] and in the data set with HaCaT [3] (setting [5]) was “Active” throughout. In addition, the values for the Activity entry with HaCaT [4] and in the data set on HaCaT [2] were “Non-Toxic” and “Toxic”, respectively.
As for `CC(=O)c1c(O)c([C@@H]2O[C@H](CO)[C@@H](O)[C@H](O)[C@H]2O)c(O)c([C@@H]2O[C@H](CO)[C@@H](O)[C@H](O)[C@H]2O)c1O`, the inhibition result with HaCaT [1] and in the data set on HaCaT [3] (100 uM) was “Active” in each case. Also, in the data set with Mus musculus, the result was Active. The Activity entry with HaCaT [2] is recorded as “Non-Toxic”.
For the compound `CC(=O)c1c(O)c([C@@H]2O[C@H](CO)[C@@H](O)[C@H](O)[C@H]2O)c(O)c([C@@H]2O[C@H](COC(=O)/C=C/c3ccc(O)cc3)[C@@H](O)[C@H](O)[C@H]2O)c1O`, the inhibition result in the data set with HaCaT [1] and in the data set with HaCaT [3] (100 uM) was “Active” throughout. For the same compound, in the data set on HaCaT [2], the Activity entry is given as “Non-Toxic”.
With `CC(=O)c1c(O)c([C@@H]2O[C@H](CO)[C@@H](O)[C@H](O)[C@H]2O)c(O)c2c1O[C@]1(C2)O[C@H](CO)[C@@H](O)[C@H]1O`, the inhibition entry in the data set on HaCaT [1] and in the data set on HaCaT [3] (100 uM) was “Active” each time. Further, the Activity result in the data set on HaCaT [2] is listed as “Non-Toxic”.
As to `CC(=O)Oc1ccccc1C(=O)O`, in the data set on HaCaT [3] (100 uM), the inhibition entry is “Active”.
On to `CC(=O)c1c(O)c([C@@H]2O[C@H](CO)[C@@H](O)[C@H](O)[C@H]2O)c(O)c2c1O[C@@]1(C2)O[C@H](CO)[C@H](O)[C@@H]1O`, for which the inhibition entry in the data set on HaCaT [1] and with HaCaT [3] (100 uM) was “Active” each time. Further, the Activity entry in the data set with HaCaT [2] is recorded as “Non-Toxic”.
On to `CC(=O)c1c(O)c([C@@H]2O[C@H](CO)[C@@H](O)[C@H](O)[C@H]2O)c(O)c2c1O[C@@]1(C2)O[C@@H](CO)[C@H](O)[C@H]1O`, for which the inhibition result with HaCaT [1] and in the data set on HaCaT [3] (100 uM) was “Active” each time. Besides, the Activity result in the data set on HaCaT [2] is on record as “Non-Toxic”.
With `CC(=O)c1c(O)c([C@@H]2O[C@H](COC(=O)/C=C/c3ccc(O)cc3)[C@@H](O)[C@H](O)[C@H]2O)c(O)c([C@@H]2O[C@H](COC(=O)/C=C/c3ccc(O)cc3)[C@@H](O)[C@H](O)[C@H]2O)c1O`, the inhibition entry in the data set with HaCaT [1] and in the data set on HaCaT [3] (100 uM) was “Active” in each case. The Activity entry with HaCaT [2] is “Non-Toxic”.
For the compound `COc1cc(/C=C/C(=O)OC[C@H]2O[C@@H](c3c(O)c(C(C)=O)c(O)c([C@@H]4O[C@H](CO)[C@@H](O)[C@H](O)[C@H]4O)c3O)[C@H](O)[C@@H](O)[C@@H]2O)ccc1O`, the inhibition result in the data set with HaCaT [1] and in the data set on HaCaT [3] (100 uM) was “Active” each time. Besides, the Activity result in the data set with HaCaT [2] was “Non-Toxic”.
On to `CC(=O)c1c(O)c([C@@H]2O[C@H](CO)[C@@H](O)[C@H](O)[C@H]2O)c(O)c([C@@H]2O[C@H](COC(=O)[C@H]3[C@H](C(=O)OC[C@H]4O[C@@H](c5c(O)c(C(C)=O)c(O)c([C@@H]6O[C@H](CO)[C@@H](O)[C@H](O)[C@H]6O)c5O)[C@H](O)[C@@H](O)[C@@H]4O)[C@@H](c4ccc(O)cc4)[C@@H]3c3ccc(O)cc3)[C@@H](O)[C@H](O)[C@H]2O)c1O`, for which the inhibition result in the data set with HaCaT [1] and in the data set with HaCaT [3] (100 uM) was “Active” each time. In the data set on HaCaT [2], the Activity entry is listed as “Non-Toxic”.
In the case of `CC(=O)c1c(O)c([C@@H]2O[C@H](CO)[C@@H](O)[C@H](O)[C@H]2O)c(O)c2c1O[C@@]1(C2)O[C@H](CO)[C@@H](O)[C@@H]1O`, the inhibition result in the data set with HaCaT [1] and in the data set on HaCaT [3] (100 uM) was “Active” in each case. In addition, in the data set on HaCaT [2], the Activity result was “Non-Toxic”.
As for `CC(=O)c1c(O)c([C@@H]2O[C@H](CO)[C@@H](O)[C@H](O)[C@H]2O)c(O)c([C@@H]2O[C@H](COC(=O)c3ccccc3)[C@@H](O)[C@H](O)[C@H]2O)c1O`, the inhibition entry in the data set on HaCaT [1] and in the data set with HaCaT [3] (100 uM) was “Active” throughout. In addition, the Activity result with HaCaT [2] is “Non-Toxic”.
`COc1cc(/C=C/C(=O)OC[C@H]2O[C@@H](c3c(O)c(C(C)=O)c(O)c([C@@H]4O[C@H](COC(=O)/C=C/c5ccc(O)c(OC)c5)[C@@H](O)[C@H](O)[C@H]4O)c3O)[C@H](O)[C@@H](O)[C@@H]2O)ccc1O`: the inhibition result in the data set on HaCaT [1] and with HaCaT [3] (setting [5]) was “Active” each time. Further, the values for the Activity result in the data set on HaCaT [4] and in the data set with HaCaT [2] were “Non-Toxic” and “Toxic”, respectively.
